Screens as filed in PubChem.
Shown are actives, neighbours in structure and some others; about 3.5% of the full set was active somewhere.
RGS4 act = RGS4 potentiators or activators, primary screen, cell-based, HEK293 M3R inducible RGS4, calcium flux. carbachol calcium flux Fluo4; stronger effect = lower value. B-score at 10 µM. 310,000 tested, 0.92% active;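 active means B-score of the integrated calcium signal more than 4 SD below the library mean, with starting fluorescence not abnormally high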;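 further: negative B-score means reduced calcium response which marks RGS4 activation or potentiation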
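Also added: carbachol at ECmax as muscarinic agonist stimulus; Assay system: HEK293 cells with stable M3R and inducible RGS4; Timing: overnight RGS4 induction, 30 min dye load 37 °C, 20 min compound RT; Measured by: Fluo4-AM (2 µM) calcium-flux fluorescence, kinetic read.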
MrgX1 allo act = positive allosteric modulators of MrgX1, primary screen, HEK293 cells, Fluo-4 calcium flux. Mas-related G-protein coupled receptor member X1 (Homo sapiens), Q96LB2. FDSS; stronger effect = higher value. B-score at 10 µM. 310,000 tested, 0.63% active. AID 588675, 2011;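 active means plate-corrected calcium response at least 3 library SD above typical, normal starting fluorescence, not activating the receptor alone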;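 further: compound read alongside a low EC10 to EC30 dose of BAM8-22 agonist; peak minus trough fluorescence over baseline measured at the second addition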
Target sequence (Q96LB2 whole entry, looked up): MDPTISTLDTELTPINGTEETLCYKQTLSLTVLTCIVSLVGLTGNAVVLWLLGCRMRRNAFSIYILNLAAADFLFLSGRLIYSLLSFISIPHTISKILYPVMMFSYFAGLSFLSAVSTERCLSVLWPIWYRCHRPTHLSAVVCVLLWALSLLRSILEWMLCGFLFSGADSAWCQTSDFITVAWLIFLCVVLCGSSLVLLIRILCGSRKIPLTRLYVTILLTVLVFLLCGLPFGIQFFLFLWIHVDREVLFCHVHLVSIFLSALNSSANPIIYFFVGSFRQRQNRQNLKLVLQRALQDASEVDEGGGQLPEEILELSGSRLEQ
RGS4 inh = RGS4 inhibitors, primary screen, cell-based, HEK293 M3R inducible RGS4, calcium flux; 310,000 tested, 0.45% active; AID 463165, 2010; B-score at 10 µM; Fluo-4 calcium flux; stronger effect = higher value; triggered by carbachol at its EC20;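 active means B-score, a plate-corrected calcium signal, over three deviations above library mean, with baseline fluorescence within five deviations of library mean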;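 further: RGS4 expression induced by doxycycline in cells with stable M3 receptor; B-score is computed from the integrated fluorescence ratio over baseline after carbachol; higher B-score means a larger calcium signal and so more RGS4 inhibition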
Target sequence (P49798 whole entry, looked up): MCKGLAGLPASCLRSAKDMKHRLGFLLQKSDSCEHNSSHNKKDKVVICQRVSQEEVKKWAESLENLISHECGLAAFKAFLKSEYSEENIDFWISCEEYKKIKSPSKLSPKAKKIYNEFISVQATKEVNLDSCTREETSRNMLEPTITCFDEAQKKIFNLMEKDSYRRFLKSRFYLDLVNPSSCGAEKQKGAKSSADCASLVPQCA
MrgX1 agonist = agonists of human MrgX1 receptor, primary screen, HEK293 cells, Fluo-4 calcium flux. B-score at 10 µM. Fluo-4 calcium fluorescence, agonist mode; stronger effect = higher value. AID 588627, 2011. 310,000 tested, 0.44% active. Mas-related G-protein coupled receptor member X1 (Homo sapiens), Q96LB2;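 active means calcium response B-score plate-corrected fluorescence ratio at least 3 library SD, with starting fluorescence B-score inside 5 SD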
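Test system: HEK293 cells stably expressing human MrgX1 receptor; amount: 15,000 cells per well; doses: compound delivered in addition one of three; times: overnight plating before 1 h dye loading; detection: Fluo-4 NW calcium-flux fluorescence, kinetic read; read-out basis: B-scored fluorescence response ratio; controls: positive and negative controls per plate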
MrgX1 antagonist = antagonists of human MrgX1 receptor, primary screen, HEK293 cells, Fluo-4 calcium flux; B-score at 10 µM; 310,000 tested, 1.3% active; BAM8-22 antagonism; stronger effect = lower value;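 active means calcium-response B-score plate-corrected more than 3 library SD below zero, starting fluorescence within 5 deviations, no agonist response on first addition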;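 further: peak minus trough fluorescence over baseline after final BAM8-22 challenge near maximal dose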
MrgX1 ant reconf = MrgX1 receptor antagonists, duplicate retest, confirmation, HEK293 cells, Fluo-4 calcium flux; shares compounds with MrgX1 antagonist; BAM8-22 calcium flux; stronger effect = lower value; remaining BAM8-22 calcium response % of control (stronger effect = lower value), % at 10 µM; 2,300 tested, 19% active; AID 602420, 2012;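 active means remaining agonist calcium response no higher than 100% minus 3 SD of agonist-only control wells, with starting fluorescence near control levels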;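 further: agonist BAM8-22 given at a near maximal EC90 to ECmax level; peak minus minimum fluorescence divided by baseline after agonist addition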
HEK293 Ca flux = nonspecific calcium signal in parental HEK293, confirmation, counter-screen for MrgX1 antagonist project, parental HEK293 cells, Fluo-4 calcium flux. Fluo-4 calcium fluorescence, FDSS. fluorescence ratio F(max-min)/F0 at 10 µM. 4,000 tested, 2% active. shares compounds with MrgX1 antagonist;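 active means duplicate-averaged calcium fluorescence ratio at least three times the standard deviation of buffer wells, a nonspecific response in parental cells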
HEK293 Ca counter = calcium response in parental HEK293 cells, primary screen, counter-screen for MrgX1 allosteric activator project, cell-based, Fluo-4 calcium flux, duplicate | shares compounds with MrgX1 antagonist | Fluo-4 fluorescence ratio; stronger effect = higher value | fluorescence ratio F(max-min)/F0 at 10 µM | 4,000 tested, 0.4% active | AID 624114, 2012;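 active means calcium fluorescence ratio, averaged over duplicates, at least 3 SD of the buffer-well ratio, meaning a nonspecific response in receptor-free cells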;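 further: untransfected parental HEK293 lacking MrgX1 used as counterscreen for MrgX1 allosteric activators; fluorescence change taken during the second addition on a kinetic imager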
HEK293 Ca cntr2 = calcium response in parental HEK293 cells, primary screen, counter-screen for MrgX1 agonist project, cell-based, Fluo-4 calcium flux, duplicate, agonist mode; shares compounds with MrgX1 antagonist; Fluo-4 calcium fluorescence (FDSS); stronger effect = higher value; fluorescence ratio F(max-min)/F0 at 10 µM; 4,000 tested, 8.7% active; AID 624115, 2012;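 active means calcium fluorescence ratio at least three times the spread of buffer wells, meaning a non-specific response in parental cells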
Active calls of the source: *; i = inactive; / = not tested or not shown; ! = not confirmed by another sample.

SMILES	RGS4 act	MrgX1 allo act	RGS4 inh	MrgX1 agonist	MrgX1 antagonist	MrgX1 ant reconf	HEK293 Ca flux	HEK293 Ca counter	HEK293 Ca cntr2
O=C(O)Cn1nc(-c2ccccc2)cc1-c1ccccc1	i	i	i	i	-5.63*	i	i	i	i
Cc1ccc(C(=O)NCCc2nnc3ccc(SCC(=O)Nc4c(C)cc(C)cc4C)nn23)cc1	i	i	i	i	-5.69*	i	i	i	i
Cc1cccc(C)c1NC(=O)CN(C)C(=O)COc1cccc2c1OC(C)(C)C2	i	i	i	i	i	/	/	/	/
CCC1(CC)NC(=O)N(CC(=O)OC(C)C(=O)Nc2cc([N+](=O)[O-])ccc2OC)C1=O (centres undefined)	i	i	i	i	i	/	/	/	/
CC(=O)c1ccc(N2C(=NC(=O)C3CCCCC3)SC3CS(=O)(=O)CC32)cc1 (centres undefined)	i	i	i	i	i	/	/	/	/
O=C(NCC1CCCCC1)c1cc(Br)ccc1Cl	i	i	i	i	i	/	/	/	/
Cc1cc(C)c(C)c(S(=O)(=O)NCCCN2CCCC2=O)c1C	i	i	i	i	-5.44*	i	i	i	i
Cc1ccsc1/C=N/NC(=O)c1sccc1C	i	i	i	i	i	/	/	/	/
CN(CCC#N)C(=O)CSc1nnc(-c2c[nH]c3ccccc23)o1	i	i	i	i	i	/	/	/	/
Cc1cc(NC(=O)CCS(=O)(=O)c2nc(-c3ccccc3)cc(C(F)(F)F)n2)no1	/	i	/	i	i	/	/	/	/
COc1ccc(NS(=O)(=O)c2c(C)cc(C)cc2C)cc1	i	i	i	i	i	/	/	/	/
O=C(Cc1ccc(Cl)cc1)Nc1ccc(N2CCCC2)cc1	/	i	/	i	-5.35*	i	i	i	i
CCN1c2ccccc2-c2nc3ccccc3n2C1c1cccs1 (centres undefined)	i	i	i	i	-6.13*	i	i	i	i
O=c1[nH]c(CO)nc2c1oc1ccccc12	i	i	i	i	-6.74*	i	i	i	i
CC(=O)c1ccc(NC(=O)Nc2ccncc2)cc1	i	i	i	i	-6.75*	81.7%*	i	i	i
Cc1csc(NC(=O)C(C)N2C(=O)c3ccccc3S2(=O)=O)n1 (centres undefined)	i	i	i	i	i	/	/	/	/
CCc1nc2ccccc2n1CCC(C)C	i	i	i	i	-6.32*	i	i	i	i
Cc1ccc(S(=O)(=O)N2CCN(C)CC2)c2nsnc12	i	i	i	i	i	/	/	/	/
Cc1cc(C)c(NC(=O)Cc2ccc(-n3cccc3)cc2)c(C)c1	i	i	i	i	-5.46*	i	i	i	i
COc1cc2nc(Nc3ccc(F)cc3)nc(N)c2cc1OC	i	i	i	i	-6.1*	65.5%*	i	i	i
O=C(Cn1nnc(-c2ccc(CN3CCOCC3)cc2)n1)N1CCCc2ccccc21	i	i	i	i	i	/	/	/	/
CC1CCCCN1CC(=O)Nc1ccc(N2CCCCCC2)cc1 (centres undefined)	i	i	i	i	i	/	/	/	/
CCOC(=O)C1C(=O)C=C(c2cccc(NS(C)(=O)=O)c2)CC1c1ccco1 (centres undefined)	i	i	i	i	i	/	/	/	/
N#Cc1ccc(CN2C=NS(=O)(=O)c3ccccc32)cc1	i	i	i	i	i	/	/	/	/
Cc1ccccc1C(=O)Nc1cccc(-c2ccc(N3CCOCC3)nn2)c1	i	i	i	i	-5*	i	i	i	i
SMILES	RGS4 act	MrgX1 allo act	RGS4 inh	MrgX1 agonist	MrgX1 antagonist	MrgX1 ant reconf	HEK293 Ca flux	HEK293 Ca counter	HEK293 Ca cntr2
Cc1ccc(C2(c3noc(CN(C)CCCN4CCOCC4)n3)CCCC2)cc1	i	i	i	i	i	/	/	/	/
CCOc1ccc(CNC(=O)CCC(=O)n2ncc3ccc(Cl)cc32)cc1	i	i	i	i	i	/	/	/	/
Cc1ccc(-c2csc(=Nc3cccnc3)n2CCCN2CCCC2=O)cc1C	i	i	i	i	i	/	/	/	/
CCOCCn1c(CCCO)nc2ccccc21	i	i	i	i	-11*	i	i	i	i
Cc1ccc(Oc2ccc(C(F)(F)F)cc2[N+](=O)[O-])c([N+](=O)[O-])n1	i	i	i	i	i	/	/	/	/
CC(C)c1ccc(NC2CCCN(C(=O)c3cnsn3)C2)cc1 (centres undefined)	i	i	i	i	-6.78*	i	i	i	i
O=C(CSC(=S)N1CCCC1)NCC(=O)Nc1ccccc1Br	i	i	i	i	i	/	/	/	/
COc1ccc(OCC(=O)Nc2ccc(Cl)cc2)cc1	i	i	i	i	-4.96*	i	i	i	i
O=[N+]([O-])c1ccc(Oc2ccc(S(=O)(=O)Nc3ccccc3)cc2)cc1	i	i	i	i	i	/	/	/	/
Cc1ccc(C)c(NC(=O)CS(=O)(=O)c2cn(C)c3ccccc23)c1	i	i	i	i	-12.7*	i	i	i	i
CC1(C)CC(=O)N(CC(=O)O)c2ccccc2S1	i	i	i	i	-4.53*	i	i	i	i
COc1cccc(C2=CC(c3ccccc3)n3nnnc3N2)c1 (centres undefined)	i	i	i	i	-5.57*	i	i	i	i
O=C(COc1ncnc2sccc12)NC1CCCc2ccccc21 (centres undefined)	i	i	i	i	-7.44*	79.6%*	i	i	i
